Bioassay records (PubChem)
In the library only some 1.4% were active in any assay of this set; here they are far more common.
STAT3 activator: activators of IL-6 induced STAT3 signaling | activation (% of control), % at 5.6 µM | U3A cells, IL-6 STAT3-luciferase reporter, luminescence; 100% = signal with IL-6 EC80 alone | 190,000 compounds, 0.91% hits;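 active = activation above the screen-wide mean of compound activation plus 3 SD, cut at about 130% in these data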
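Material: STAT1-lacking human U3A cells, STAT3 luciferase reporter | Benchmarks: IL-6-only wells as 100% reference | Probe or stimulus: IL-6 (33 ng/mL) | Timing: Compound 1 h, then IL-6 6 h at 37 °C | Detection: Luminescence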
PERK inh: human PERK inhibition, primary cell-based screen. 220,000 compounds, 0.17% hits. inhibition, % at 5.6 µM. CHO PERK-DD fusion, SEAP luminescence translation reporter;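 active = inhibition above the mean inhibition of all tested compounds plus 3 SD, set separately per screening campaign, cut at about 2.9% in these data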;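 note: PERK kinase domain activated by AP20187 dimerizer at 100 nM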
Target sequence (Q9NZJ5 whole entry, looked up, the tested form may be a part): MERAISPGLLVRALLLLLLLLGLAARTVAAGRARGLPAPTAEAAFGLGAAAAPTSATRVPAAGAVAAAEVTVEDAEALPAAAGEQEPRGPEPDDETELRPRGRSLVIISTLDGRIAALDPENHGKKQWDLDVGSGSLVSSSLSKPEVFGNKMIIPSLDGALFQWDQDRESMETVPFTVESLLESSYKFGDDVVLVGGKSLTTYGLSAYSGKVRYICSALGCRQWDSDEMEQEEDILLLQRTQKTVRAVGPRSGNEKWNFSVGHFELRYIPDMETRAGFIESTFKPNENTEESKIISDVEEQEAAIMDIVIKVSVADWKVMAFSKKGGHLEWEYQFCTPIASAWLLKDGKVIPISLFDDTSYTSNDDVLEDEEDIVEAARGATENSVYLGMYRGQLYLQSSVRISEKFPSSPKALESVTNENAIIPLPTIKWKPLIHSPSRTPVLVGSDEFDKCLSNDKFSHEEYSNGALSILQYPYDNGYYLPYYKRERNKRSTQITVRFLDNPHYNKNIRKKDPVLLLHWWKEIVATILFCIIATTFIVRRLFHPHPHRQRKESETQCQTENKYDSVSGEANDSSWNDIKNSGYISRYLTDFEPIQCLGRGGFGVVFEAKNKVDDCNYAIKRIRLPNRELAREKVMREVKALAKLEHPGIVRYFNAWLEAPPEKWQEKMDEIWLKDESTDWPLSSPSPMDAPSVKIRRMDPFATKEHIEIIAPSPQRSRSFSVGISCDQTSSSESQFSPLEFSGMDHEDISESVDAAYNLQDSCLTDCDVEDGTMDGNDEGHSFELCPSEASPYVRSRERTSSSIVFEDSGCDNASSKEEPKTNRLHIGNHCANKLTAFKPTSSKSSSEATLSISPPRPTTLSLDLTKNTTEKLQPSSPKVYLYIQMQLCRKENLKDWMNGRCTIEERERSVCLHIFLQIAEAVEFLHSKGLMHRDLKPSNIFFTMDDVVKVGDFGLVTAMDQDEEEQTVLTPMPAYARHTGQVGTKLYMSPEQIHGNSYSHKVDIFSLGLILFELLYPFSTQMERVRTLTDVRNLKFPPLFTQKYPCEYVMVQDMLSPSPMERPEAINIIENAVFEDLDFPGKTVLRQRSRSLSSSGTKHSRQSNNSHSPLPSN
STAT1 blocker: STAT1 signaling inhibition | NIH 3T3 STAT1-luciferase reporter, IFN-gamma, luminescence | inhibition, % at 5.5 µM | AID 920 | 200,000 compounds, 0.35% hits;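 active = inhibition above a set limit, the mean inhibition across all tested compounds plus 3 SD, cut at about 34% in these data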
STAT3 inh-1: reduces IL-6 driven STAT3 reporter signal; inhibition, % at 5.5 µM; 190,000 compounds, 0.89% hits; U3A cells, IL-6 STAT3-luciferase reporter, luminescence; host cell line lacks STAT1;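 active = inhibition above the mean inhibition across all screened compounds plus 3 SD, cut at about 44% in these data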
Platelet DG rel: platelet dense granule release activity; human platelet-rich plasma, SFLLRN dense granule ATP release, luminescence; inhibition, %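 (compounds screened at 7.5 µM in platelet-rich plasma)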; 300,000 compounds, 0.22% hits;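 active = mean replicate score, as percent of positive control, at or above 50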
STAT3 inh-2: confirmation of STAT3 signaling inhibitors; shares compounds with STAT3 inh-1; 1,200 compounds, 45% hits; U3A cells, IL-6 STAT3 luciferase reporter, luminescence; cell line lacks STAT1; inhibition, % at 5.7 µM; AID 1265;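 active = inhibition above the hit cutoff computed for the primary STAT3 screen, cut at about 44% in these data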
NFkB inh STAT3ct: counter-screen for STAT3 inhibitors: NF-kappaB inhibition | shares compounds with STAT3 inh-1 | HEK293T NF-kB luciferase reporter, TNF-alpha induced | inhibition, % at 5.7 µM | 1,200 compounds, 36% hits;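 active = inhibition above the mean of solvent-only control wells plus 3 SD, cutoff set per campaign, cut at about 13% in these data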
STAT1 inh 2: STAT1 inhibition in STAT3 inhibitor counter-screen; inhibition, % at 5.7 µM; shares compounds with STAT3 inh-1; 1,200 compounds, 27% hits; NIH 3T3 STAT1-luciferase reporter, IFN-gamma induced, luminescence;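 active = inhibition above the mean plus 3 SD of solvent-only control wells, limit set per screening run, cut at about 16% in these data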
Large screens that a line does not name were inactive (follow-up assays come after a bar, where shown).

O=[N+]([O-])c1ccccc1NCc1c(O)ccc2ccccc12	none (no result: STAT3 activator, STAT1 blocker, STAT3 inh-1)
COc1ccc(S(=O)(=O)N2CCc3ccccc32)cc1C(=O)N(CC(C)C)C1CCS(=O)(=O)C1 (stereo not drawn)	none (no result: STAT3 activator, PERK inh, STAT1 blocker, STAT3 inh-1)
CC(C)c1ccc(/C=C/C(=O)NC2=NCCS2)cc1	STAT3 inh-1 68 | STAT3 inh-2 inactive | NFkB inh STAT3ct inactive | STAT1 inh 2 inactive
CCN(CC)S(=O)(=O)c1ccc(Oc2ccccc2OC)cc1	none (no result: STAT3 activator, STAT1 blocker, STAT3 inh-1)
Cc1ccc(S(=O)(=O)C(C#N)c2nc3ccccc3nc2N2CCN(C)CC2)cc1C (stereo not drawn)	STAT3 inh-1 50 | STAT3 inh-2 inactive | NFkB inh STAT3ct inactive | STAT1 inh 2 inactive
CC(C)(C)C#CCn1c(/C=[N+](\[O-])C2CCCCC2)nc2ccccc21	none (no result: STAT3 activator, PERK inh, STAT1 blocker, STAT3 inh-1)
CCn1nc(C)c(CNC(=O)C2CCC(=O)N(CCc3ccc(Cl)cc3)C2)c1C (stereo not drawn)	none (no result: STAT3 activator, PERK inh, STAT1 blocker, STAT3 inh-1)
CC1(C)Cc2nc3sc4c(SCC(=O)O)ncnc4c3cc2CO1	none (no result: STAT3 activator, STAT1 blocker, STAT3 inh-1)
COc1ccc(Cl)cc1C(=O)Nc1ccc2c(c1)OCCO2	none (no result: STAT3 activator, PERK inh, STAT1 blocker, STAT3 inh-1)
COC(=O)CSc1ncnc2c1sc1nc3c(cc12)COC(C)(C)C3	STAT3 inh-1 44 | STAT3 inh-2 44 | NFkB inh STAT3ct 18 | STAT1 inh 2 28
COc1ccccc1C(=O)NCCNc1nc2cc(C)cc(C)c2cc1C#N	none (no result: STAT3 activator, PERK inh, STAT1 blocker, STAT3 inh-1)
COc1ccc(-n2ncc3c(NC(C)C)ncnc32)cc1	STAT3 inh-1 56 | STAT3 inh-2 inactive | NFkB inh STAT3ct inactive | STAT1 inh 2 inactive
O=C(Nc1ccn(Cc2ccccc2F)n1)c1ccc(COc2ccc(Br)cc2)cc1	STAT3 inh-1 47 | STAT3 inh-2 52 | NFkB inh STAT3ct inactive | STAT1 inh 2 inactive
O=C(Nc1ccc(SC(F)F)cc1)c1ccc2nccnc2c1	STAT3 inh-1 48 | STAT3 inh-2 inactive | NFkB inh STAT3ct inactive | STAT1 inh 2 inactive
CSc1ccc(NC(=O)N2CCN(c3nc4ccccc4s3)CC2)cc1	STAT3 inh-1 46 | STAT3 inh-2 46 | NFkB inh STAT3ct inactive | STAT1 inh 2 inactive
Cc1c(/C=N/NC(=O)c2cccs2)c2ccccc2n1Cc1ccccc1Cl	none (no result: STAT3 activator, STAT1 blocker, STAT3 inh-1)
Cc1ccc(C(=O)Nc2ccc3nccnc3c2)cc1	STAT3 inh-1 52 | STAT3 inh-2 inactive | NFkB inh STAT3ct inactive | STAT1 inh 2 inactive
Cc1ccc(C(=O)CSc2cnc3ccccc3n2)cc1C	STAT3 inh-1 54 | STAT3 inh-2 inactive | NFkB inh STAT3ct inactive | STAT1 inh 2 inactive
COc1ccc(C(=O)/C=C/Nc2cccc(O)c2)cc1	STAT3 inh-1 93, Platelet DG rel 55 | STAT3 inh-2 80 | NFkB inh STAT3ct 16 | STAT1 inh 2 inactive
O=C(NCc1ccco1)C1(S(=O)(=O)c2ccc(Cl)cc2)CC1	none
Cn1c(N/N=C/c2cc3ccccc3nc2Cl)nc2ccccc21	STAT3 inh-1 53, Platelet DG rel 60 | STAT3 inh-2 inactive | NFkB inh STAT3ct 25 | STAT1 inh 2 inactive
Cc1nnc(SCC(=O)Nc2ccccc2C(=O)NC2CC2)s1	none
Cc1ccc(NC2=Nc3ccccc3CS2)cc1	STAT3 inh-1 59 | STAT3 inh-2 inactive | NFkB inh STAT3ct inactive | STAT1 inh 2 inactive
Cc1ccc(-c2nc(-c3ccccc3)no2)cc1	STAT3 inh-1 55 | STAT3 inh-2 inactive | NFkB inh STAT3ct inactive | STAT1 inh 2 inactive
O=C(O)c1cccc(COc2ccc3c(c2)CCC3)c1	none (no result: STAT3 activator, STAT1 blocker, STAT3 inh-1)
COC(=O)C1C/C(=N/NS(=O)(=O)c2ccc(C)cc2)CS1 (stereo not drawn)	none (no result: STAT3 activator, PERK inh, STAT1 blocker, STAT3 inh-1)
CC(C)Cc1ccc(CN2CCCC(NC(=O)CSc3nncn3C)C2)cc1 (stereo not drawn)	none (no result: STAT3 activator, PERK inh, STAT1 blocker, STAT3 inh-1)
COc1ccc(N2CCN(S(=O)(=O)CCNC(=O)c3ccc(Br)o3)CC2)cc1	none (no result: STAT3 activator, PERK inh, STAT1 blocker, STAT3 inh-1)
CCc1ccc(NC(=O)C(C)OC(=O)C2CCN(c3ccc(C(F)(F)F)cn3)CC2)cc1 (stereo not drawn)	none (no result: STAT3 activator, PERK inh, STAT1 blocker, STAT3 inh-1)
CCCCCCCCCCCCCCCC[n+]1cccc2ccccc21	none (no result: Platelet DG rel)
O=C(NCc1ccc(F)cc1)c1cnc2sccn2c1=O	none (no result: STAT3 activator, PERK inh, STAT1 blocker, STAT3 inh-1)
CCCc1nc2ccc([N+](=O)[O-])cc2[nH]1	none
O=C(Nc1cccc(F)c1)c1ccc(Cn2cc([N+](=O)[O-])cn2)o1	none
Cn1nc(C(C)(C)C)cc1C(=O)Sc1cccc(Br)c1	none (no result: STAT3 activator, STAT1 blocker, STAT3 inh-1)
CCC(=O)N1CCc2cc(S(=O)(=O)Nc3ccc4c(c3)OCCO4)ccc21	STAT3 inh-1 47 | STAT3 inh-2 inactive | NFkB inh STAT3ct inactive | STAT1 inh 2 inactive
COC(=O)c1sccc1NC(=S)N1CCN(c2cccc(C)c2C)CC1	none
Cc1ccc(S(=O)(=O)N(C)c2ccc(C(=O)N3CCN(Cc4ccc5c(c4)OCO5)CC3)cc2)cc1	STAT3 inh-1 54 | STAT3 inh-2 45 | NFkB inh STAT3ct inactive | STAT1 inh 2 inactive
O=C1c2ccccc2-c2nnc(-c3ccc(F)cc3)cc21	STAT3 inh-1 56 | STAT3 inh-2 47 | NFkB inh STAT3ct 19 | STAT1 inh 2 inactive
CC(C)Oc1ccc(C(=O)N2CCN(C(=O)c3ccco3)CC2)cc1	none (no result: STAT3 activator, PERK inh, STAT1 blocker, STAT3 inh-1)
CC(C)(C)c1ccc(-c2noc(CCC(=O)N3CCOCC3)n2)cc1	STAT3 inh-1 51 | STAT3 inh-2 inactive | NFkB inh STAT3ct inactive | STAT1 inh 2 inactive
COC(=O)c1ccc(COC(=O)c2[nH]c(C)c(C(C)=O)c2C)o1	STAT3 inh-1 47 | STAT3 inh-2 52 | NFkB inh STAT3ct inactive | STAT1 inh 2 inactive
COC(=O)c1ccccc1OCCCOc1ccc(C)cc1OC	STAT3 inh-1 59 | STAT3 inh-2 inactive | NFkB inh STAT3ct inactive | STAT1 inh 2 inactive
CCCN1C(=O)C(O)(c2c(C)[nH]c3ccccc23)c2ccccc21 (stereo not drawn)	none (no result: STAT3 activator, STAT1 blocker, STAT3 inh-1)
Cc1ccccc1-c1nnc(-c2cccs2)o1	none
CCCCCCCc1ccc(-c2ccc(O)cc2)nc1	STAT3 inh-1 54 | STAT3 inh-2 62 | NFkB inh STAT3ct inactive | STAT1 inh 2 inactive
COc1ccc(NC(=O)C(NC(=O)c2ccc(=O)[nH]c2)c2ccc(OC)cc2)cc1 (stereo not drawn)	none
CC1=C(C(=O)OCC2CCCO2)C(c2coc3ccc(C)cc3c2=O)C2=C(CCCC2=O)N1 (stereo not drawn)	none
O=C(Nc1nc2ccccc2[nH]1)c1ccc([N+](=O)[O-])cc1	STAT3 inh-1 55 | STAT3 inh-2 inactive | NFkB inh STAT3ct inactive | STAT1 inh 2 inactive
COc1ccc(C2(O)C(=O)Nc3ccc(C)cc32)cc1 (stereo not drawn)	none (no result: STAT3 activator, PERK inh, STAT1 blocker, STAT3 inh-1)
CC(=O)NNC(=O)CCn1c2c(c3ccccc31)CCCC2	none (no result: STAT3 activator, STAT1 blocker, STAT3 inh-1)
CN(c1ccc(C(=O)N2CCN(Cc3ccc4c(c3)OCO4)CC2)cc1)S(=O)(=O)c1ccccc1	STAT3 inh-1 49 | STAT3 inh-2 inactive | NFkB inh STAT3ct inactive | STAT1 inh 2 inactive
CCCc1ccc(-c2ccc(/C=C/C(=O)O)cc2)nc1	STAT3 inh-1 96 | STAT3 inh-2 94 | NFkB inh STAT3ct 69 | STAT1 inh 2 inactive
COc1ccc(Cn2c(=O)[nH]c3cc(C(=O)N4CCN(Cc5ccccc5)CC4)ccc3c2=O)cc1	STAT3 inh-1 64 | STAT3 inh-2 56 | NFkB inh STAT3ct 16 | STAT1 inh 2 inactive
